{"source": "ChEMBL document CHEMBL4680238", "about": "“Novel octapeptide-DTX prodrugs targeting MMP-7 as effective agents for the treatment of colorectal cancer with lower systemic toxicity” (Eur J Med Chem, 2020)", "key": {"[1]": {"assay": "MRT (0 to infinity) in Sprague-Dawley rat assessed as docetaxel level at 5 mg/kg, iv measured up to 72 hrs by LC-MS/MS analysis", "assay_type": "ADME, organism-based", "details": "in vivo; call rule not given here", "how_it_was_run": "(§1)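 Male SD rats (180-200 g), fasted 12 h with free water, n = 3 per group. Single tail-vein dose of 5 mg/kg in 0.5% DMSO/5% castor oil/5% ethanol/89.5% saline. Retro-orbital blood drawn 0.083-72 h with heparin. Plasma protein-precipitated with methanol containing paclitaxel internal standard, then analysed by LC-MS/MS. Parameters from non-compartmental analysis, mean ± SD. For the DTX group, parameters were calculated after converting dose to the molar equivalent of the prodrug.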"}, "[2]": {"assay": "Drug uptake in BALB/c nude mouse xenografted with human HCT-116 cells assessed as drug level in heart at 5 mg/kg, iv measured up to 24 hrs by LC-MS/MS analysis", "assay_type": "ADME, organism-based", "details": "in vivo", "how_it_was_run": "(§2)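 Male BALB/c nude mice bearing s.c. HCT116 tumours (200-300 mm3), 20 per group. Single tail-vein dose of 5 mg/kg. Five mice per group killed at 0.5, 4, 8 and 24 h and heart-perfused with PBS. Tissues homogenized in saline (4 µL/mg) and precipitated with methanol containing paclitaxel internal standard. Prodrug, released DTX and free DTX measured by LC-MS/MS.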"}, "[3]": {"assay": "Half life of compound in PBS buffer at pH 7.4 at 50 ug/ml up to 72 hrs by RP-HPLC analysis", "assay_type": "physicochemical", "details": "dose 50 µg/ml"}, "HEK293": {"system": "HEK293", "assay": "Cytotoxicity against HEK293 cells assessed as reduction in cell viability after 48 hrs by MTT assay", "assay_type": "cell-based", "details": "Homo sapiens, HEK293, 48 h", "how_it_was_run": "(§3)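 Cells seeded at 5000/well and precultured 1 day. HCT116 grown in McCoy's 5A + 10% FBS; SW620 and HEK293 in DMEM + 10% FBS; CCD18Co in DMEM + 15% FBS. Compounds from 0.1 M DMSO stocks were tested at 10^-10 to 10^-4 mol/L in sixplicate: HCT116 and HEK293 for 48 h, SW620 and CCD18Co for 72 h, at 37 °C, 5% CO2. MTT (5 mg/mL) added for 4 h, then A570 read; IC50 estimated.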"}, "HCT-116 [4]": {"system": "HCT-116", "assay": "Antitumour activity against human HCT-116 cells xenografted in BALB/c nude mouse assessed as tumour growth inhibition at 5.85 mg/kg, ip administered once for every 7 days for 14 days relative to control", "assay_type": "functional", "details": "HCT-116, ip, 336 h, time 14 day, read-out: TGI", "how_it_was_run": "(§4)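 Male BALB/c nude mice received s.c. HCT116 cells (2 × 10^6 in 0.2 mL PBS). Once tumours reached 100-200 mm3, mice were randomized into groups of six. Dosing was ip, 0.1 mL/10 g, once every 7 days, in DMSO 0.5%/castor oil 5%/ethanol 5%/saline 89.5%; vehicle controls got solvent. Caliper volume V = L×W²×0.52 read every 2-3 days. Tumours excised and weighed on day 14.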"}, "[5]": {"assay": "Toxicity in BALB/c nude mouse xenografted with human HCT-116 cells assessed as reduction in body weight at 5.85 mg/kg, ip administered once for every 7 days for 14 days relative to control", "assay_type": "organism-based", "parameters": "scale not given: the % may be the effect or the level left", "details": "in vivo, 336 h, time 14 day", "how_it_was_run": "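HCT116 cells (2 × 10^6 in 0.2 mL PBS) inoculated subcutaneously into male BALB/c nude mice; at mean tumor volume 100-200 mm3, randomized, six mice per group. Dosed intraperitoneally once every 7 days in DMSO (0.5%)/castor oil (5%)/ethanol (5%)/saline (89.5%), 0.1 mL per 10 g; vehicle controls received solvent. Body weight monitored every other day or three days; mice weighed on day 14.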"}, "[6]": {"assay": "Apparent clearance in Sprague-Dawley rat assessed as docetaxel level at 5 mg/kg, iv measured up to 72 hrs by LC-MS/MS analysis", "assay_type": "ADME, organism-based", "details": "in vivo", "how_it_was_run": "as §1"}, "[7]": {"assay": "Drug uptake in BALB/c nude mouse xenografted with human HCT-116 cells assessed as drug level in lung at 5 mg/kg, iv measured up to 24 hrs by LC-MS/MS analysis", "assay_type": "ADME, organism-based", "details": "in vivo", "how_it_was_run": "as §2"}, "HCT-116 [8]": {"system": "HCT-116", "assay": "Cytotoxicity against human HCT-116 cells assessed as reduction in cell viability after 48 hrs by MTT assay", "assay_type": "functional, cell-based", "details": "HCT-116, 48 h", "how_it_was_run": "as §3"}, "[9]": {"assay": "AUC (0 to t) in Sprague-Dawley rat at 5 mg/kg, iv measured up to 72 hrs by LC-MS/MS analysis", "assay_type": "ADME, organism-based", "parameters": "route intravenous, dose 5 mg/kg, time <=72", "details": "in vivo", "how_it_was_run": "as §1"}, "HCT-116 [10]": {"system": "HCT-116", "assay": "Antitumour activity against human HCT-116 cells xenografted in BALB/c nude mouse assessed as tumour growth inhibition at 11.7 mg/kg, ip administered once for every 7 days for 14 days relative to control", "assay_type": "functional", "details": "HCT-116, ip, 336 h, time 14 day, read-out: TGI", "how_it_was_run": "as §4"}, "CCD-18Co": {"system": "CCD-18Co", "assay": "Cytotoxicity against human CCD-18Co cells assessed as reduction in cell viability after 72 hrs by MTT assay", "assay_type": "cell-based", "how_it_was_run": "as §3"}, "[11]": {"assay": "Drug uptake in BALB/c nude mouse xenografted with human HCT-116 cells assessed as drug level in kidney at 5 mg/kg, iv measured up to 24 hrs by LC-MS/MS analysis", "assay_type": "ADME, organism-based", "details": "in vivo", "how_it_was_run": "as §2"}, "[12]": {"assay": "Toxicity in BALB/c nude mouse xenografted with human HCT-116 cells assessed as reduction in body weight at 11.7 mg/kg, ip administered once for every 7 days for 14 days relative to control", "assay_type": "organism-based", "parameters": "scale not given: the % may be the effect or the level left", "details": "in vivo, 336 h, time 14 day", "how_it_was_run": "(§5)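 HCT116 s.c. xenografts in male BALB/c nude mice, n = 6 per group. Dosing was ip once every 7 days for 2 weeks in DMSO/castor oil/ethanol/saline; vehicle controls got solvent. Body weight recorded every other day or every three days. Weight loss taken at day 14. Mean ± SD.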"}, "[13]": {"assay": "Toxicity in BALB/c nude mouse xenografted with human HCT-116 cells assessed as disordered myocardial fiber in heart at 11.73 mg/kg, ip administered once for every 7 days for 14 days by H and E staining based assay", "assay_type": "organism-based", "details": "in vivo, 336 h, time 14 day", "how_it_was_run": "(§6)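 At the end of the 14-day ip xenograft study (HCT116, BALB/c nude), heart and liver were collected from vehicle and molar-equivalent dose groups. Tissues fixed in 10% formalin in PBS and stained with H&E. Liver examined at 400×, heart at 100×.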"}, "[14]": {"assay": "Half life in Sprague-Dawley rat at 5 mg/kg, iv measured up to 72 hrs by LC-MS/MS analysis", "assay_type": "ADME, organism-based", "details": "in vivo", "how_it_was_run": "as §1"}, "[15]": {"assay": "Drug uptake in BALB/c nude mouse xenografted with human HCT-116 cells assessed as drug level in spleen at 5 mg/kg, iv measured up to 24 hrs by LC-MS/MS analysis", "assay_type": "ADME, organism-based", "details": "in vivo", "how_it_was_run": "as §2"}, "[16]": {"assay": "Drug uptake in BALB/c nude mouse xenografted with human HCT-116 cells assessed as drug level in liver at 5 mg/kg, iv measured up to 24 hrs by LC-MS/MS analysis", "assay_type": "ADME, organism-based", "details": "in vivo", "how_it_was_run": "as §2"}, "[17]": {"assay": "Toxicity in BALB/c nude mouse xenografted with human HCT-116 cells assessed as necrosis in liver at 11.73 mg/kg, ip administered once for every 7 days for 14 days by H and E staining based assay", "assay_type": "organism-based", "details": "in vivo, 336 h, time 14 day", "how_it_was_run": "as §6"}, "[18]": {"assay": "MRT (0 to infinity) in Sprague-Dawley rat at 5 mg/kg, iv measured up to 72 hrs by LC-MS/MS analysis", "assay_type": "ADME, organism-based", "details": "in vivo", "how_it_was_run": "as §1"}, "[19]": {"assay": "Toxicity in BALB/c nude mouse xenografted with human HCT-116 cells assessed as reduction in body weight at 23.4 mg/kg, ip administered once for every 7 days for 14 days relative to control", "assay_type": "organism-based", "parameters": "scale not given: the % may be the effect or the level left", "details": "in vivo, 336 h, time 14 day", "how_it_was_run": "as §5"}}, "note": "Residues, ends and D or L forms follow the SMILES beside them. *: point of attachment. X1 = CC(=O)O[C@@]12CO[C@@H]1C[C@H](O)[C@@]1(C)C(=O)[C@H](O)C3=C(C)[C@@H](OC(=O)[C@H](OC(=O)OCc4ccc(N*)cc4)[C@@H](NC(=O)OC(C)(C)C)c4ccccc4)C[C@@](O)([C@@H](OC(=O)c4ccccc4)[C@H]21)C3(C)C"}
{"smiles": "CC[C@H](C)[C@H](NC(=O)CNC(=O)[C@H](CCC(N)=O)NC(=O)[C@@H]1CCCN1C(=O)CNC(C)=O)C(=O)N[C@@H](C)C(=O)N[C@@H](CCSC)C(=O)N[C@@H](CCC(N)=O)C(=O)N[C@@H](CC(C)C)C(=O)Nc1ccc(COC(=O)O[C@@H](C(=O)O[C@H]2C[C@@]3(O)[C@@H](OC(=O)c4ccccc4)[C@@H]4[C@]5(OC(C)=O)CO[C@@H]5C[C@H](O)[C@@]4(C)C(=O)[C@H](O)C(=C2C)C3(C)C)[C@@H](NC(=O)OC(C)(C)C)c2ccccc2)cc1", "note": "(Ac-GPQGIAMQL-X1)", "values": [{"measurement": "MRT", "setting": "[1]", "result": 9.04, "unit": "h"}, {"measurement": "Drug uptake", "setting": "[2]", "result": "Active"}, {"measurement": "half-life at 50 ug/ml", "setting": "[3]", "result": "> 72", "unit": "h"}, {"measurement": "IC50", "setting": "HEK293", "result": 137, "unit": "µM"}, {"measurement": "inhibition in vivo at 5.85 mg/kg", "setting": "HCT-116 [4]", "result": 28.8, "unit": "%"}, {"measurement": "Activity", "setting": "[5]", "result": 4.9, "unit": "%"}, {"measurement": "CL(app)", "setting": "[6]", "result": 316.3, "unit": "mL/min/kg"}, {"measurement": "Drug uptake", "setting": "[7]", "result": "Active"}, {"measurement": "IC50", "setting": "HCT-116 [8]", "result": 0.0091, "unit": "µM"}, {"measurement": "AUC(0-t) at 72 h", "setting": "[9]", "result": 9070, "unit": "ng·h/mL"}, {"measurement": "inhibition in vivo at 11.7 mg/kg", "setting": "HCT-116 [10]", "result": 46.3, "unit": "%"}, {"measurement": "IC50", "setting": "CCD-18Co", "result": "> 200", "unit": "µM"}, {"measurement": "Drug uptake", "setting": "[11]", "result": "Active"}, {"measurement": "Activity", "setting": "[12]", "result": 8.5, "unit": "%"}, {"measurement": "Activity", "setting": "[13]", "result": "Non-Toxic"}, {"measurement": "half-life", "setting": "[14]", "result": 12.8, "unit": "h"}, {"measurement": "Drug uptake", "setting": "[15]", "result": "Active"}, {"measurement": "Drug uptake", "setting": "[16]", "result": "Active"}, {"measurement": "Activity", "setting": "[17]", "result": "Non-Toxic"}, {"measurement": "MRT inf", "setting": "[18]", "result": 11.6, "unit": "h"}, {"measurement": "Activity", "setting": "[19]", "result": 12.2, "unit": "%"}]}
